Common to all, as to format: ADME, organism-based
Data set [1] is filed under the species Rattus norvegicus. The data set is described as follows: […] determined in faces of rat followed by […] of chelating agent. The conditions noted are these: in vivo, iv. A digest of the protocol:
(§1)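 Normal rats. Storage iron was labelled with [⁵⁹Fe]ferritin, given im as 1 mL in sterile normal saline (0.2–0.4 μCi ⁵⁹Fe/mL, 40 μg ferritin iron). The ferritin was prepared in vivo from [⁵⁹Fe]citrate in iron-dextran-loaded rats. Chelator was given separately afterwards, 40 mg im as aqueous solution. Blood, liver, spleen and kidney were gamma-counted. Stool and urine were collected separately in metabolic cages. Results are percent of injected ⁵⁹Fe.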

Data set [2] has as its system Rattus norvegicus. The data set is described as follows: % distribution of the radioiron in rat spleen followed by intravenous injection of chelating agent. The conditions noted are these: in vivo.
Data set [3] concerns Rattus norvegicus. Kind of data set: % distribution of the radioiron in rat kidney followed by intravenous injection of chelating agent. The conditions noted are these: in vivo.
Data set [4] concerns Rattus norvegicus. The data set is described as follows: % distribution of the radioiron in rat liver followed by intravenous injection of chelating agent. The note with it: in vivo.
The test system of data set [5] is Rattus norvegicus. Kind of data set: % distribution of the radioiron in blood of rat followed by intravenous injection of chelating agent. The note with it: in vivo.
Data set [6] is filed under the species Rattus norvegicus. The data set is described as follows: […] determined in urine of rat followed by […] of chelating agent. The conditions noted are these: in vivo, iv. In outline: as §1
The test system of data set [7] is Rattus norvegicus. The data set is described as follows: % distribution of the radioiron in rat kidney followed by intravenous injection of transferrin pre-incubated with 10 mg of chelating agent. The conditions noted are these: in vivo. A digest of the protocol: (§2)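 Normal rats. Fresh rat plasma was labelled with ⁵⁹FeCl₃ plus excess citrate (citrate:Fe >50:1; final 0.5 μCi ⁵⁹Fe/mL). It was preincubated with 10 mg chelating agent and 1 mL was injected iv. Blood (1 mL), weighed liver portions, and whole spleen and kidney were counted in a well-type gamma counter. Feces and urine were collected separately in metabolic cages. Results are percent of injected ⁵⁹Fe ± SD.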

The test system of data set [8] is Rattus norvegicus. The data set is described as follows: % distribution of the radioiron in blood of rats followed by intravenous injection of transferrin pre-incubated with 10 mg of chelating agent. The note with it: in vivo. In outline:
as §2

Data set [9] concerns Rattus norvegicus. The data set is described as follows: % distribution of the radioiron in rat spleen followed by intravenous injection of transferrin pre-incubated with 10 mg of chelating agent. The conditions noted are these: in vivo. In outline:
as §2

Data set [10] deals with Rattus norvegicus. Kind of data set: % excretion of radioiron determined in urine of rat followed by intravenous injection of transferrin preincubated with 10 mg of chelating agent. The conditions noted are these: in vivo. A digest of the protocol: as §2
For data set [11], the system named is Rattus norvegicus. Kind of data set: % distribution of the radioiron in rat liver followed by intravenous injection of transferrin preincubated with 10 mg of chelating agent. The conditions noted are these: in vivo. In outline: as §2
Data set [12] deals with Rattus norvegicus. The data set is described as follows: % excretion of radioiron determined in feces of rat followed by intravenous injection of transferrin pre-incubated with 10 mg of chelating agent. The conditions noted are these: in vivo. A digest of the protocol:
as §2

Take `Cc1ncc(CO)c(/C=N/NC(N)=O)c1O`: the Distribution came to 4.1% in the data set filed under Rattus norvegicus [1]; 1% with Rattus norvegicus [2]; 0.3% in the data set on Rattus norvegicus [3]; 82.4% with Rattus norvegicus [4]; 12.3% with Rattus norvegicus [5]; 0.09% in the data set listed under Rattus norvegicus [6].
For the molecule `CC(=O)OCc1cnc(C)c(O)c1/C=N\NC(=O)c1ccncc1`, the Distribution with Rattus norvegicus [7] stood at 0.8%; in the data set on Rattus norvegicus [8], 31.7%; with Rattus norvegicus [9], 0.6%; in the data set with Rattus norvegicus [10], 0.8%; in the data set on Rattus norvegicus [11], 15.7%; in the data set on Rattus norvegicus [12], 10.4%.
Regarding `Cc1ncc(CO)c(/C=N/Nc2nc(-c3ccccc3)cs2)c1O`, the Distribution came to 8.2% in the data set filed under Rattus norvegicus [1]; 0.6% with Rattus norvegicus [2]; 0.5% in the data set with Rattus norvegicus [3]; 66.7% in the data set with Rattus norvegicus [4]; 19.6% in the data set with Rattus norvegicus [5]; 0.04% in the data set listed under Rattus norvegicus [6].
In the case of `Cc1csc(N/N=C/c2c(CO)cnc(C)c2O)n1`, the Distribution in the data set filed under Rattus norvegicus [1] was found to be 6.5%; in the data set with Rattus norvegicus [2], 0.8%; in the data set on Rattus norvegicus [3], 0.4%; with Rattus norvegicus [4], 60.2%; in the data set on Rattus norvegicus [5], 19.1%; in the data set listed under Rattus norvegicus [6], 0.01%.
As to `CCOC(=O)N/N=C/c1c(CO)cnc(C)c1O`, the Distribution worked out at 8.6% in the data set filed under Rattus norvegicus [1]; 0.7% in the data set on Rattus norvegicus [2]; 0.4% in the data set on Rattus norvegicus [3]; 63.8% with Rattus norvegicus [4]; 19% with Rattus norvegicus [5]; 0.03% in the data set listed under Rattus norvegicus [6].
On to `Cc1ncc(CO)c(/C=N/NC(=O)OC(C)(C)C)c1O`, for which the Distribution in the data set filed under Rattus norvegicus [1] stood at 7.3%; in the data set with Rattus norvegicus [2], 0.55%; in the data set with Rattus norvegicus [3] it was 0.4%; with Rattus norvegicus [4], 63.2%; in the data set on Rattus norvegicus [5], 19.4%; in the data set filed under Rattus norvegicus [6] it was 0.08%.
For the molecule `Cc1ncc(CO)c(/C=N/NC(=O)c2cccnc2)c1O`, the Distribution with Rattus norvegicus [7] was found to be 1%; with Rattus norvegicus [8], 39.6%; in the data set with Rattus norvegicus [9] it was 0.9%; in the data set with Rattus norvegicus [10] it was 0.3%; with Rattus norvegicus [11] it was 16.2%; in the data set with Rattus norvegicus [12] it was 6%.
Regarding `COc1ccc(COC(=O)N/N=C/c2c(CO)cnc(C)c2O)cc1`, the Distribution in the data set with Rattus norvegicus [7] is 0.8%; in the data set with Rattus norvegicus [8] it was 27%; in the data set on Rattus norvegicus [9], 0.6%; with Rattus norvegicus [10], 0.02%; in the data set with Rattus norvegicus [11], 14.7%; in the data set with Rattus norvegicus [12] it was 3.3%.
Turning to `Cc1ncc(CO)c(/C=N/NC(=O)c2ccnc3ccccc23)c1O`, the Distribution stood at 1% in the data set with Rattus norvegicus [7]; 27.9% in the data set with Rattus norvegicus [8]; 0.6% in the data set with Rattus norvegicus [9]; 0.4% in the data set on Rattus norvegicus [10]; 12.6% in the data set on Rattus norvegicus [11]; 6.8% with Rattus norvegicus [12].
As to `CC(=O)N(O)CCCCCNC(=O)CCC(=O)N(O)CCCCCNC(=O)CCC(=O)N(O)CCCCCN` [DEFEROXAMINE], the Distribution is listed as 15.5% in the data set filed under Rattus norvegicus [1]; 0.6% in the data set on Rattus norvegicus [7]; 7.4% with Rattus norvegicus [8]; 0.4% in the data set on Rattus norvegicus [2]; 0.2% in the data set on Rattus norvegicus [9]; 62.9% in the data set on Rattus norvegicus [10]. Further, the Distribution in the data set with Rattus norvegicus [3] came to 0.3%; in the data set with Rattus norvegicus [4] it was 71.3%; in the data set on Rattus norvegicus [11] it was 3%; with Rattus norvegicus [5], 1.8%; in the data set on Rattus norvegicus [12] it was 18.7%; in the data set filed under Rattus norvegicus [6], 0.08%.
As to `Cc1ncc(CO)c(/C=N/NC(=O)c2ccncc2)c1O` [PYRIDOXAL ISONICOTINOYL HYDRAZONE], the Distribution in the data set filed under Rattus norvegicus [1] came to 12%; in the data set on Rattus norvegicus [7] it was 0.6%; with Rattus norvegicus [8] it was 32%; in the data set with Rattus norvegicus [2] it was 0.5%; in the data set on Rattus norvegicus [9], 0.4%; in the data set with Rattus norvegicus [10] it was 4.3%. Further, the Distribution worked out at 0.3% in the data set with Rattus norvegicus [3]; 78.7% in the data set with Rattus norvegicus [4]; 9.6% in the data set with Rattus norvegicus [11]; 2.3% in the data set on Rattus norvegicus [5]; 32.8% in the data set with Rattus norvegicus [12]; 0.05% in the data set filed under Rattus norvegicus [6].

The values are drawn from ChEMBL document CHEMBL1122337, “Syntheses of iron bis(pyridoxal isonicotinoylhydrazone)s and the in vivo iron-removal properties of some pyridoxal derivatives” (J Med Chem, 1983).
